This is an account of results in ChEMBL document CHEMBL2062497, “Syntheses and in vitro evaluation of decalinvesamicol analogues as potential imaging probes for vesicular acetylcholine transporter (VAChT)” (Bioorg Med Chem, 2012).

One may read the Kd as the free concentration of one partner at which half of the binding sites on the other are occupied at equilibrium, for simple one-to-one binding. One may read the Ki as the equilibrium dissociation constant of an inhibitor or competing ligand from its target. Broadly, the logP is the decadic logarithm of the partition coefficient of the neutral form, usually between octanol and water.

Data set [1] has as its target T1, Vesicular acetylcholine transporter (Rattus norvegicus, UniProt Q62666).
T1 sequence (Q62666 whole entry): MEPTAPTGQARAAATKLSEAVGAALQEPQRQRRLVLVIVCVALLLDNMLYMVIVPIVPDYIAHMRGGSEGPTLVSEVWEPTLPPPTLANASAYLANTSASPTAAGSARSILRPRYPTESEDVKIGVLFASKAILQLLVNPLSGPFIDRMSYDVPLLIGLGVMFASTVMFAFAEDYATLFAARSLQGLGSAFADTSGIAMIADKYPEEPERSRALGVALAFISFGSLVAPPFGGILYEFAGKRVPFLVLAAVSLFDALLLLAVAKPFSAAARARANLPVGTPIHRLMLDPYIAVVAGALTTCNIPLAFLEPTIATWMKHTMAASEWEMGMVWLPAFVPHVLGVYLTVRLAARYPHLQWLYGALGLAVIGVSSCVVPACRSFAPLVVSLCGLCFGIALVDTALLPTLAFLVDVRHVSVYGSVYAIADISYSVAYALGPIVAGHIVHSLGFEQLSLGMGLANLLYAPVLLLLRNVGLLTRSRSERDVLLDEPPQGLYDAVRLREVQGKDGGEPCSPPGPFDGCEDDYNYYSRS
Description: Binding affinity to VAChT in rat cerebral membrane. In kind it is cell membranes.

A short description of data set [2]: Displacement of [3H]DTG from sigma2 receptor in Sprague-Dawley rat liver membrane after 90 mins by liquid scintillation counting in presence of pentazocine. In kind it is cell membranes. An outline of the steps:
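Sigma-2 assay: rat liver membranes (male Sprague-Dawley) with [3H]DTG (Kd 22.3 nM) plus pentazocine to mask sigma-1. Displacers at 1.0×10^-10–10^-5 M in 50 mM Tris-HCl pH 7.8, quadruplicate. Incubated 37 °C for 90 min, then filtered and scintillation counted. Three independent experiments; Ki via IC50/(1 + C/Kd).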

For data set [3], the target named is T1, Vesicular acetylcholine transporter. The data set can be described thus: Displacement of (-)-[3H]vesamicol from VAChT in Sprague-Dawley rat cerebral membrane after 60 mins by liquid scintillation counting in presence of DTG.
In data set [4] the target is Sigma non-opioid intracellular receptor 1 (Rattus norvegicus, UniProt Q9R0C9). Description: Displacement of (+)-[3H]pentazocine from sigma1 receptor in Sprague-Dawley rat cerebral membrane after 90 mins by liquid scintillation counting.
Data set [5] has as its target T1, Vesicular acetylcholine transporter. The data set can be described thus: Displacement of [125I]O-iodo-trans-decalinvesamicol from VAChT in Sprague-Dawley rat cerebral membrane after 1 hr by gamma counting. An outline of the steps:
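Male Sprague-Dawley cerebral membranes were incubated with 5 nM radioiodinated tracer and each ligand at 10^-10–10^-5 M in 50 mM Tris-HCl pH 7.8, quadruplicate. Nonspecific binding was taken with excess unlabelled ligand. Incubation was 37 °C for 1 h, then ice quench, PEI-soaked filter harvest and gamma counting.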
For orientation: Displacement assays read how much labelled ligand stays bound in the presence of the test substance.

Data set [6] in a line: n-octanol-water partition coefficient, log P at 0.51 MBq after 5 mins by gamma counting. In kind it is physicochemical. In a few lines:
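Tracer (0.51 MBq) partitioned between n-octanol and 0.1 M phosphate buffer pH 7.4 (n = 4). Vortexed 5 min at room temperature, then centrifuged 10 min at 2000g. Four samples per layer were gamma counted. logP = log10(octanol/aqueous radioactivity). Three independent experiments.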

Data set [7] concerns the target T1, Vesicular acetylcholine transporter. The data set can be described thus: Binding affinity to VAChT in Sprague-Dawley rat cerebral membrane after 1 hr by gamma counting in presence of haloperidol. In a few lines:
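Saturation binding of [¹²⁵I]-labelled radioligand (0.1–10 nM) to cerebral membranes from male 8-week Sprague-Dawley rats (sucrose homogenate, differential centrifugation), with 100 nM haloperidol masking σ receptors. Incubated in 50 mM Tris–HCl pH 7.8 for 1 h at 37 °C, in quadruplicate. Filtered and washed, then gamma counted. Specific binding is total minus nonspecific; Kd and Bmax come from the saturation curve and Scatchard plot.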

For another data set, the system named is Brain. The data set can be described thus: Drug uptake in Sprague-Dawley rat brain at 185 kBq, iv at 10 mins by gamma counting. In kind it is ADME, organism-based. The conditions noted are these: in vivo. In a few lines:
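Male Sprague-Dawley rats (8 weeks, 250–300 g, n = 4) got radioiodinated tracer, 185 kBq, by tail-vein injection. Sacrificed at 10 min. Whole brains were weighed and gamma counted, expressed as %ID/g.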

Sequence of Sigma non-opioid intracellular receptor 1 (Q9R0C9 whole entry): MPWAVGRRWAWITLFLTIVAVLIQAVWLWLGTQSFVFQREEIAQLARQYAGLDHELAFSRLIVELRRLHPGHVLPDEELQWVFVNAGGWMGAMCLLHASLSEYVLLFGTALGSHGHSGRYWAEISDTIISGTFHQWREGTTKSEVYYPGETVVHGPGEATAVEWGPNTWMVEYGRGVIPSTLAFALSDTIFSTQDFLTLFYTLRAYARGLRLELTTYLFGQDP

For `O[C@@H]1CCCCC1N1CCC(c2ccccc2[125I])CC1` (some centres not stated), the Kd in data set [1] amounted to 17.4 nM.

Take `OC1CCCCC1N1CCC(c2ccccc2)CC1` (configuration not stated): the Ki in data set [2] came to 86.7 nM. For the molecule `OC1C[C@@H]2CCCC[C@H]2CC1N1CCC(c2ccccc2I)CC1` (relative stereo), the Ki is 20.5 nM in data set [3], 242 nM in data set [4], 119 nM in data set [2] and 28.6 nM in data set [5].

For the molecule `OC1C[C@@H]2CCCC[C@H]2CC1N1CCC(c2ccccc2Br)CC1` (relative stereo), the Ki in data set [3] amounted to 13.8 nM; in data set [4], 151 nM; in data set [2] it was 138 nM; in data set [5], 9.3 nM. Consider `OC1C[C@@H]2CCCC[C@H]2CC1N1CCC(c2ccccc2)CC1` (relative stereo), for which the Ki turned out to be 74.1 nM in data set [4] and 68.3 nM in data set [2]. Take `OC1C[C@@H]2CCCC[C@H]2CC1N1CCC(c2ccccc2[125I])CC1` (relative stereo): the logP at 5 min in data set [6] amounted to 2.46. Also, the Kd in data set [7] was 1.73 nM. Moreover, the Drug uptake in the data set with Brain is 0.45 % ID/g. For the molecule `CC(C)=CCN1CC[C@]2(C)c3cc(O)ccc3C[C@H]1[C@H]2C` [(+)-PENTAZOCINE], the Ki in data set [5] is over 10000 nM.

For `Cc1ccccc1NC(=N)Nc1ccccc1C` [DITOLYLGUANIDINE], the Ki in data set [2] is 31.7 nM; in data set [5], 1130 nM. As for `O=C(CCCN1CCC(O)(c2ccc(Cl)cc2)CC1)c1ccc(F)cc1` [HALOPERIDOL], the Ki in data set [2] was determined as 51.6 nM. Turning to `O=C(c1ccc(F)cc1)C1CCN(CCn2c(=O)[nH]c3ccccc3c2=O)CC1` [KETANSERIN], in data set [5], the Ki is over 10000 nM. In data set [5], `NC[C@H](O)c1ccc(O)c(O)c1` [NOREPINEPHRINE] returned a Ki of over 10000 nM. `O=C(CCCN1CCC2(CC1)C(=O)NCN2c1ccccc1)c1ccc(F)cc1` [SPIPERONE]: affinity in data set [5] was put at a Ki of 1030 nM.
